Measurements from different studies.
Each line is one published result; the experiments were not run side by side.
Target: Serine/threonine-protein kinase Nek4 (NEK4, Homo sapiens, UniProt P51957)

SMILES | test | conditions | remaining binding [%]
CCN1CCN(Cc2ccc(C(=O)Nc3ccc(C)c(Oc4ccc5c(c4)CC(=O)N5)c3)cc2C(F)(F)F)CC1 | binding, competition with immobilised ligand | 1 µM | 100
Cc1cnc(Nc2ccc(C(=O)N3CCC(N4CCCC4)CC3)cc2)nc1-c1cc2ccccc2s1 | binding, competition with immobilised ligand | 1 µM | 59
Cc1c[nH]c2nccc(Oc3c(F)cc(Nc4cc(Cl)nc(N)n4)cc3F)c12 | cell-free assay, competition with immobilised ligand | 0.1 µM | 90
O=C(c1ccc(Nc2ncc(Cl)c(-c3cc4ccccc4s3)n2)cc1)N1CCC(N2CCCC2)CC1 | binding, competition with immobilised ligand | 1 µM | 48
COc1cnc(Nc2cccc(S(N)(=O)=O)c2)nc1N1CCN(c2ccccc2)C(=O)C1 | binding, competition with immobilised ligand | 1 µM | 79
C[C@H](c1cccc(C#N)c1)n1cc(Cl)cc(C(N)=O)c1=N | cell-free assay, competition with immobilised ligand | 1 µM | 100
O=C(c1ccc(Nc2nccc(-c3cc4ccccc4s3)n2)cc1)N1CCC(N2CCCC2)CC1 | binding, competition with immobilised ligand | 1 µM | 100
N[C@H]1CCN(c2nccc(-c3cnn4ncccc34)n2)C1 | binding | 1 µM | 100
CCCCN(CCCC)C(=O)CN1C[C@@H](c2cc(OC)c3c(c2)OCO3)[C@H](C(=O)O)[C@H]1CC(C)(C)CCC | cell-free assay, competition with immobilised ligand | 1 µM | 93.9
CN(C)c1nccc(-c2cnn3ncccc23)n1 | binding | 1 µM | 98
CN(c1ccnc(CNc2nc(Nc3ccc4c(c3)CC(=O)N4)ncc2C(F)(F)F)n1)S(C)(=O)=O | cell-free assay, competition with immobilised ligand | 1 µM | 84
C[C@@H]1CCN(c2nccc(-c3cnn4ncccc34)n2)C1 | binding | 1 µM | 83
COc1cnc(Nc2cccc(S(N)(=O)=O)c2)nc1N1CCN(c2ccccc2)CC1 | binding, competition with immobilised ligand | 1 µM | 95
Cn1nc(C(F)(F)F)cc1-c1cnc(N2CCc3cc(S(=O)(=O)Nc4c(F)cc(Cl)cc4F)cc(N4CCCC4=O)c32)nc1 | cell-free assay, competition with immobilised ligand | 1 µM | 72
c1cncc(-c2cccc(Nc3nccc(NC4CCCCC4)n3)c2)c1 | binding, competition with immobilised ligand | 10 µM | 100
COc1ccnn2ncc(-c3ccnc(N(C)C)n3)c12 | binding | 1 µM | 86
C=CC(=O)N1CCC(C(=O)NCC(=O)N2CCN(c3nc(-c4cnc(N)nc4C(F)F)nc(N4CCOCC4)n3)CC2)CC1 | binding, competition with immobilised ligand | 1 µM | 81
O=C(Nc1cccnn1)N1CC(C/C=C/c2cncc(Oc3ccc(C(F)(F)F)cn3)n2)C1 | cell-free assay, competition with immobilised ligand | 1 µM | 95
F[C@@H]1CCN(c2nccc(-c3cnn4ncccc34)n2)C1 | binding | 1 µM | 100
O=C(Nc1c[nH]nc1C(=O)NC1CCNCC1)c1cc(F)cc(F)c1 | binding, competition with immobilised ligand | 1 µM | 91
